# Published values gathered from unrelated publications.
# Protocols differ between the studies behind these lines.
# Read-out: cell growth or viability
SMILES,cell line,method,concentration,time,notes,quantity,result
N.N.[Cl][Pt][Cl],BEAS-2B,MTT,,24 h,,IC50,103000 nM
COc1c(C)c2c(c(O)c1C/C=C(\C)CCC(=O)O)C(=O)OC2,MDA-MB-468,,,,,IC50,417 nM
N.N.[Cl][Pt][Cl],MDA-MB-468,MTT,,48 h,dark,IC50,6970 nM
N.N.[Cl][Pt][Cl],MDA-MB-468,MTT,,48 h,,IC50,5000 nM
CN(C)c1ccc(C(=O)NCCCCCCC(=O)NO)cc1,HBL1,ATP luminescence,0.1 µM,5 days,,viability,125%
Cn1cc2cc(C(F)(F)c3nnc4ccc(-c5cnn(C6CC6)c5)nn34)c(F)cc2n1,KATO III,CCK-8,,72 h,,IC50,> 1000 nM
N.N.[Cl][Pt][Cl],HBL1,ATP luminescence,,72 h,,IC50,1310 nM
O=C(CCCCCCNC(=O)c1cnc(N(c2ccccc2)c2ccccc2)nc1)NO,MV4-11,ATP luminescence,,72 h,,EC50,713 nM
